HNF4A DNA FP = change in binding of human HNF4 alpha to DNA | P41235 | HNF4a-FITC DNA binding, fluorescence polarization, 1 h | activity change, % at 10 µM | actives 0.3% (n = 360,000) | AID 1224865; in the data active = activity change above about 30%, passing the limit was not always enough
Exocytosis inh = blocks lytic granule exocytosis. TALL-104 LAMP-1 surface exposure, flow cytometry; cells stimulated with thapsigargin and PMA. inhibition, % at 10 µM. actives 0.66% (n = 360,000). AID 651702;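 active = inhibition above about 55%, limit read from the data; inconclusive = no clear call, values can overlap the other calls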
Pemphigus Ab inh = blocks pemphigus antibody binding to human desmoglein-3; actives 0.48% (n = 310,000); DSG3-coupled beads, scFv-anti-DSG3-GFP binding, flow cytometry; active compounds read low; AID 588358; binding (percent of control), % at 10 µM; P32926;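 active = binding more than 3 SD below its plate's average and above zero; inconclusive = below that plate limit but binding exactly zero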;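 note: hits lower antibody fragment binding to DSG3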
Target sequence (P32926 whole entry, looked up, the tested form may be a part): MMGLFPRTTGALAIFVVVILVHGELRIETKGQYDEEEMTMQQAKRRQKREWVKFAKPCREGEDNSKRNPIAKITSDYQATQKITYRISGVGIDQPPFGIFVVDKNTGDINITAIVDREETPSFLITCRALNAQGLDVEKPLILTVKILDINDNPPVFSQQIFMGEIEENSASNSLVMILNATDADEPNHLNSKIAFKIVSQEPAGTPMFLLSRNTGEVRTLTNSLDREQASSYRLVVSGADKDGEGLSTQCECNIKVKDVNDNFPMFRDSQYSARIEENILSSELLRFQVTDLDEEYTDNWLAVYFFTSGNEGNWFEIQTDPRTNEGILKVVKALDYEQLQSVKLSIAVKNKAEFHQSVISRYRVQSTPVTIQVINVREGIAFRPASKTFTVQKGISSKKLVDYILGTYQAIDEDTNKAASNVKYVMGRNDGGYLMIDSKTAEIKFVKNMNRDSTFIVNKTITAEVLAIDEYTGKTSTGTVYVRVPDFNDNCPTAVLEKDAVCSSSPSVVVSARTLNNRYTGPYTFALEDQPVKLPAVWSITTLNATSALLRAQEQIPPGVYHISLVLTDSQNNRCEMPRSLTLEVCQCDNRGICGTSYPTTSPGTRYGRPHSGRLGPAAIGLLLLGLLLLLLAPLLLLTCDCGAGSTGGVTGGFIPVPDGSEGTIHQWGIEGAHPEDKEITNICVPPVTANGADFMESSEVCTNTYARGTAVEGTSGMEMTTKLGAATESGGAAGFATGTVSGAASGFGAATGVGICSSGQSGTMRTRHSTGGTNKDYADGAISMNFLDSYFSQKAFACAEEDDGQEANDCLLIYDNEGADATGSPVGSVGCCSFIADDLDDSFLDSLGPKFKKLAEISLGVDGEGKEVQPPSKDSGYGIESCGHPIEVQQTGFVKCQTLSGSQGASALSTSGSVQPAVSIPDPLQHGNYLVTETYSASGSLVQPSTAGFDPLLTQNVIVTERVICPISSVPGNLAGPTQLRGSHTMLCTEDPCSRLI
H9c2 protect = protects H9c2 cardiomyocytes from peroxide injury; H2O2 injury protection, ATPLite, 2 h; protection from H2O2 cell death, % at 20 µM; actives 0.63% (n = 360,000);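 active = compounds giving at least 50% protection of heart cells from peroxide-induced death in the single-dose screen, raw or plate-pattern-corrected value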;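 note: 0% = DMSO wells with peroxide and 100% = DMSO wells without peroxide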
SENP1 inh = blocks the human SENP1 SUMO protease catalytic domain; Q9P0U3; recombinant SENP1 catalytic domain, CyPet-SUMO1-YPet FRET cleavage; inhibition, % at 10 µM; actives 0.21% (n = 360,000); AID 624204;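 active = inhibition at least 30% at 10 µM, raw YFP signal under a set limit, fluorescence ratio 0.5 to 1.5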;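 note: 0% = enzyme with DMSO and 100% = no enzyme wells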
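Test system: recombinant human SENP1 catalytic domain, His6-tagged / Medium: pH 8 Tris buffer with EDTA, NaCl, BME, BSA, NP40, catalase / Also added: SUMO1 FRET substrate flanked by Cypet and Ypet, 25 nM / Times: 50 min reaction at room temperature / Signal: FRET, CFP and YFP emission / Control set: no-enzyme low control and enzyme-plus-DMSO high control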
Myeloid diff MLP = promotes myeloid progenitor differentiation | ER-HoxA9 myeloid progenitors, lysozyme-GFP differentiation, flow cytometry | calls only at 10 µM | actives 1% (n = 360,000) | AID 624256;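 active = normalized GFP-positive differentiation at or above the plate's own cutoff, the solvent-only control mean plus 3 SD; inconclusive = no clear call, values can overlap the other calls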;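 note: cells exposed to compound for four days before flow analysis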
An asterisk follows results filed as active; i = inactive; u = inconclusive; x = not tested or not shown; + = active, no number. In the library only some 3% were active in any assay of this set; here they are far more common.

SMILES	HNF4A DNA FP	Exocytosis inh	Pemphigus Ab inh	H9c2 protect	SENP1 inh	Myeloid diff MLP
Cc1noc(C)c1C(=O)N1CCC2(CC1)Oc1ccc(F)cc1C(=O)C21CC(c2ccc(Cl)cc2)=NO1 (centres undefined)	-7.1	-1.9	105.1	1.8	3.0	+
N#C/C(=C\c1ccc(OCCN2CCOCC2)cc1)C(=O)Nc1ccccc1	-2.8	-1.2	104.1	6.0	-2.8	i
CCOC(=O)N1CCC(n2c(SCC(=O)c3ccccc3)nc3ccsc3c2=O)CC1	-1.4	-2.0	84.6*	-1.2	1.9	i
CCCCCCCSc1nnc(-c2ccccc2N)c(=O)[nH]1	2.3	-5.4	111.5	-6.7	10.1	i
CC(=O)NC(c1cc(Cl)c2cccnc2c1O)C1CC1 (centres undefined)	3.3	2.7	103.7	59.7*	4.9	u
CCOc1ccc(C(=O)C(CCC(CN(C)C)C(=O)c2ccc(OCC)cc2)CN(C)C)cc1 (centres undefined)	3.6	60.4*	111.2	-29.0	-1.5	u
Cc1ccc(C(=O)NNC(=O)CCC(=O)NCc2ccccc2)cc1Br	0.7	-0.4	123.2	-0.5	-0.3	+
O=C(N/N=C/c1c(O)n(-c2ccccc2Cl)c(=O)c2ccccc12)C1COc2ccccc2O1 (centres undefined)	15.1	-1.1	102.5	68.3*	-25.0	i
O=C1/C(=C/c2ccncc2)Oc2cc(OS(=O)(=O)c3ccccc3)ccc21	4.9	50.2	97.0	11.1	2.5	i
C/C(=N\NC(=O)c1ccccc1-n1cccc1)c1ccccn1	1.6	-1.2	96.1	69.2*	0.0	u
COc1ccc(OC)c(NC(=O)c2sc3ncnc(N4CCN(c5ccccn5)CC4)c3c2C)c1	-2.5	-5.2	87.1	86.5*	-0.9	i
Cc1ccc(CN2CCN(C(=O)c3ccncc3)CC2)cc1	1.4	-2.8	61.9*	1.2	0.9	i
C/C(=N\Nc1ccc(S(N)(=O)=O)cc1[N+](=O)[O-])c1ccccc1O	-1.2	-0.5	71.6*	-4.7	0.9	i
COc1ccc2[nH]c(=O)c(CN(CC3CCCO3)S(=O)(=O)c3ccccc3F)cc2c1 (centres undefined)	-0.3	-0.4	x	52.7*	2.4	i
CCCCCNC(=O)c1ccc2c(=O)[nH]c3c(C(=O)NCC4CCCO4)sc(=S)n3c2c1 (centres undefined)	0.9	-2.5	x	19.2	51.9*	i
CCOC(=O)C1=C(O)c2ccccc2C(=O)/C1=C\c1ccc(C)cc1	5.9	96.8*	104.4	-14.6	-18.9	+
CCOCCCNc1nc2c(C)cccn2c(=O)c1/C=C1\SC(=S)N(C(C)CC)C1=O (centres undefined)	8.4	2.9	180.4	-3.6	49.5	+
COC(=O)C(C)Oc1cc(OC(C)C(=O)OC)c2c(-c3ccccc3)cc(=O)oc2c1 (centres undefined)	-3.2	62.7*	102.7	6.4	1.2	i
COc1ccc(S(=O)(=O)N(C)CC(=O)Nc2cccc(C(C)=O)c2)cc1	-1.1	3.9	99.0	-1.6	-11.8	i
CCCCc1c(O)c2ccccc2n(CCCC)c1=O	6.4	-4.1	97.6	-4.4	1.3	i
CCc1nnc(NC(=O)CSc2nncc(=O)n2N)s1	3.0	-4.1	85.4*	0.2	-0.1	u
O=C(NCCc1ccc(F)cc1)c1cccc2c1C(=O)c1ccc(N3CCC(Cc4ccccc4)CC3)cc1S2(=O)=O	-62.2	-1.8	133.0	-3.7	-21.6	+
Cc1ccc2nc(Nc3nc(C)cc(-c4ccccc4)n3)[nH]c(=O)c2c1	6.2	-0.6	93.1	30.0	0.5	i
O=C(NCc1ccco1)c1cnn2c(C(F)(F)F)cc(-c3cccs3)nc12	0.1	6.2	x	64.6*	-23.3	i
COc1cc(OC)c2c(O)c3c(c(-c4c5c(c(O)c6c(OC)cc(OC)cc46)CO[C@@H](C)[C@H]5O)c2c1)[C@H](O)[C@H](C)OC3	4.6	-3.6	74.4*	-1.3	-31.1	i
SMILES	HNF4A DNA FP	Exocytosis inh	Pemphigus Ab inh	H9c2 protect	SENP1 inh	Myeloid diff MLP
CCOc1ccc(-c2cnc(N)n2C)cc1	-0.1	-0.3	105.6	9.9	-0.7	i
O=C(c1ccc2c(c1)OCO2)N1CCC2(CC1)Oc1ccc(F)cc1C(=O)C21CC(c2ccc(Cl)cc2)=NO1 (centres undefined)	0.9	-5.3	99.7	0.5	-0.6	i
Cc1cc(C)c(OCC(=O)N(Cc2ccccc2)C2CCS(=O)(=O)C2)c(C)c1 (centres undefined)	-1.4	1.4	108.0	-6.4	0.4	i
CC1CCCCC1NC(=O)/C(C#N)=C/c1ccccc1F (centres undefined)	5.2	1.1	95.8	-0.5	-6.4	i
O=S(=O)(Nc1nc2ccccc2nc1NCc1ccco1)c1cccs1	3.5	-1.8	x	1.2	-63.0	+
CC(=O)c1c(C(=O)O)[nH]c(C(=O)O)c1C	1.1	10.4	97.1	1.0	0.7	i
COCCn1c(C)c(C)c(S(=O)(=O)c2ccccc2)c1N	1.8	-8.9	96.9	2.4	-16.4	i
COc1cc2c(cc1OC)C1=CC(=O)C(=O)N1C(C)(C)C2	4.2	3.3	128.1	0.0	-14.0	+
O=C(N/N=C/c1ccccn1)c1sc2ccccc2c1Cl	0.4	60.2*	94.8	41.6	-0.4	i
O=C(/C=C/c1ccc([N+](=O)[O-])cc1)OCC(=O)N1CCCC1	-4.1	-2.6	77.3*	-5.4	5.3	i
O=C(C[n+]1ccccc1)N/N=C/c1cc(Br)cc(Br)c1O	2.2	5.3	103.3	46.0	-23.4	i
CCCN1CCC(NC(=O)CC2C(=O)NCCN2Cc2cccc(OC)c2)CC1 (centres undefined)	6.4	1.6	107.7	3.6	-2.6	i
COCCn1c(SCC(=O)NC2CCCC2)nc2c(c1=O)SCC2	0.2	-0.4	108.5	-2.4	-1.4	i
O=C(NC1CCCCNC1=O)c1ccco1 (centres undefined)	-4.9	5.7	87.1	3.2	1.1	i

Compound activity (PubChem)
